These results are taken from ChEMBL document CHEMBL4680253, “Hybrids of MEK inhibitor and NO donor as multitarget antitumor drugs” (Eur J Med Chem, 2020).

Series [1] can be described thus: Antiproliferative activity against human A375 cells harboring BRAF V600E mutant assessed as inhibition of cell viability after 96 hrs by Celltiter-Glo assay. In kind it is functional, cell-based, A375/R. As to conditions: A-375, 96 h. (In general: Cellular ATP, detected with luciferase, serves as a proxy for viable cell number.)
A further series deals with A549. Put plainly: Antiproliferative activity against human A549 cells harboring KRAS G12S mutant assessed as inhibition of cell viability after 96 hrs by Celltiter-Glo assay. The class given is functional, cell-based. As to conditions: A549, 96 h.
Series [2] relates to MDA-MB-231. Kind of series: Antiproliferative activity against human MDA-MB-231 cells harboring KRAS G13D/BRAF G464V mutant assessed as inhibition of cell viability after 96 hrs by Celltiter-Glo assay. The class given is functional, cell-based. As to conditions: MDA-MB-231, 96 h.
For a further series, the system named is HCT-116. Put plainly: Antiproliferative activity against human HCT116 cells harboring KRAS G13D mutant assessed as inhibition of cell viability after 96 hrs by Celltiter-Glo assay. In kind it is functional, cell-based. As to conditions: HCT-116, 96 h.
Another series deals with HL-60. Kind of series: Antiproliferative activity against human HL60 cells harboring NRAS […] mutant assessed as inhibition of cell viability after 96 hrs by Celltiter-Glo assay. The class given is functional, cell-based. As to conditions: HL-60, 96 h.
Series [3] is described as follows: Prodrug release in human HCT-116 cells assessed as increase in intracellular NO level at 100 uM measured after 2 hr by DAF-FM DA reagent based laser confocal scanning microscopy. As to conditions: hct-116, 2 h.
The next series relates to L02. Kind of series: Cytotoxicity against human HL7702 cells assessed as reduction in cell viability after 96 hrs by Celltiter-Glo assay. In kind it is cell-based. As to conditions: L02, 96 h. The gist of the method: (§1)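 Cells kept at 37 °C in humidified 5% CO2 with 10% FBS; Vero in DMEM, HL7702 in RPMI-1640. Compounds added to plated cells and incubated 96 h at 37 °C. Viability read by CellTiter-Glo reagent added directly to the wells. IC50 fitted from the readings.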

The test system of a further series is Vero. Kind of series: Cytotoxicity against African green monkey Vero cells assessed as reduction in cell viability after 96 hrs by Celltiter-Glo assay. The class given is cell-based. As to conditions: Chlorocebus sabaeus. The gist of the method: as §1
In series [4] the test system is MDA-MB-231. Kind of series: Induction of apoptosis in human MDA-MB-231 cells assessed as late apoptotic cells at 10 uM incubated for 24 hrs by AnnexinV-FITC and propidium iodide staining based flow cytometry (reference value: 3.54%). The class given is functional. For orientation: Flow cytometry measures light scatter and fluorescence of single cells or particles in a stream.

The test system of series [5] is MDA-MB-231. Put plainly: Induction of apoptosis in human MDA-MB-231 cells assessed as necrotic cells at 10 uM incubated for 24 hrs by AnnexinV-FITC and propidium iodide staining based flow cytometry (reference value: 1.084%). The class given is functional.
Series [6] relates to MDA-MB-231. Kind of series: Induction of apoptosis in human MDA-MB-231 cells assessed as early apoptotic cells at 10 uM incubated for 24 hrs by AnnexinV-FITC and propidium iodide staining based flow cytometry (reference value: 4.4%). The class given is functional.
In series [7] the test system is MDA-MB-231. Put plainly: Induction of apoptosis in human MDA-MB-231 cells assessed as viable cells at 10 uM incubated for 24 hrs by AnnexinV-FITC and propidium iodide staining based flow cytometry (reference value: 90.962%). The class given is functional. As to conditions: read-out: Activity.

Structures are written as SMILES.

Turning to `Cc1c(Cc2cccc(NS(=O)(=O)NCCC#N)c2F)c(=O)oc2cc(OCCOc3no[n+]([O-])c3S(=O)(=O)c3ccccc3)ccc12`, the IC50 in series [1] stood at 0.66 µM; in the series with A549, 2.61 µM; in the series with MDA-MB-231 [2], 0.27 µM; with HCT-116, 0.76 µM; with HL-60 it was 0.64 µM. The Drug metabolism result in series [3] is recorded as “Metabolite_Detected”.
Take `CCNS(=O)(=O)Nc1cccc(Cc2c(C)c3ccc(OCCO)cc3oc2=O)c1F`: the IC50 is 0.2 µM in [1]; over 5 µM with A549; 2.48 µM with MDA-MB-231 [2]; 5.79 µM with HCT-116; 0.15 µM in the series with HL-60. In addition, the Drug metabolism entry in series [3] is on record as “Metabolite_Notdetected”.
For `CNS(=O)(=O)Nc1cccc(Cc2c(C)c3ccc(OCCCO)cc3oc2=O)c1F`, the IC50 is over 5 µM in the series with A549, 1.9 µM in the series on MDA-MB-231 [2] and 5.34 µM in the series with HCT-116. Further, in [3], the Drug metabolism result is recorded as “Metabolite_Notdetected”.
For the compound `CC(=O)Nc1cccc(-n2c(=O)n(C3CC3)c(=O)c3c(Nc4ccc(I)cc4F)n(C)c(=O)c(C)c32)c1` [TRAMETINIB], the IC50 in [1] was 0.0024 µM; in the series on A549, 0.46 µM; in the series with MDA-MB-231 [2] it was 0.018 µM; in the series with HCT-116, 0.019 µM; in the series with HL-60, 0.003 µM.
For `COCCNS(=O)(=O)Nc1cccc(Cc2c(C)c3ccc(OCCOc4no[n+]([O-])c4S(=O)(=O)c4ccccc4)cc3oc2=O)c1F`, the IC50 came out at 0.54 µM in series [1]; 2.27 µM in the series on A549; 0.38 µM in the series with MDA-MB-231 [2]; 0.71 µM in the series with HCT-116; 0.31 µM in the series with HL-60. Also, the Drug metabolism result in series [3] was “Metabolite_Detected”.
For the compound `Cc1c(Cc2cccc(NS(=O)(=O)NC(C)C)c2F)c(=O)oc2cc(OCCOc3no[n+]([O-])c3S(=O)(=O)c3ccccc3)ccc12`, the IC50 in [1] worked out at 0.97 µM; in the series on A549 it was 2.99 µM; in the series on MDA-MB-231 [2], 0.86 µM; with HCT-116 it was 1.23 µM; in the series with HL-60, 0.55 µM. In series [3], the Drug metabolism result is on record as “Metabolite_Detected”.
Consider `Cc1c(Cc2cccc(NS(=O)(=O)NC(C)C)c2F)c(=O)oc2cc(OCCO)ccc12`, for which the IC50 in series [1] is 0.15 µM; in the series with A549 it was over 5 µM; in the series on MDA-MB-231 [2], 2.38 µM; in the series on HCT-116, 5.09 µM; in the series with HL-60 it was 0.14 µM. The Drug metabolism entry in series [3] is “Metabolite_Notdetected”.
For `Cc1c(Cc2cccc(NS(=O)(=O)NCC(F)(F)F)c2F)c(=O)oc2cc(OCCOc3no[n+]([O-])c3S(=O)(=O)c3ccccc3)ccc12`, the IC50 in series [1] was found to be 0.5 µM; in the series on A549 it was 2.51 µM; in the series on MDA-MB-231 [2], 0.13 µM; in the series with HCT-116, 0.61 µM; in the series on HL-60, 0.27 µM. In addition, the Drug metabolism result in [3] is “Metabolite_Detected”.
In the case of `CCNS(=O)(=O)Nc1cccc(Cc2c(C)c3ccc(OCCOc4no[n+]([O-])c4S(=O)(=O)c4ccccc4)cc3oc2=O)c1F`, the IC50 was found to be 0.54 µM in series [1]; 2.57 µM with A549; 0.18 µM in the series with MDA-MB-231 [2]; 0.72 µM with HCT-116; 0.29 µM in the series with HL-60. In series [3], the Drug metabolism entry was “Metabolite_Detected”.
Regarding `CONS(=O)(=O)Nc1cccc(Cc2c(C)c3ccc(OCCO)cc3oc2=O)c1F`, the Drug metabolism entry in [3] is “Metabolite_Notdetected”.
Turning to `COCCNS(=O)(=O)Nc1cccc(Cc2c(C)c3ccc(OCCO)cc3oc2=O)c1F`, the IC50 in series [1] was 0.36 µM; in the series on A549, over 5 µM; in the series with MDA-MB-231 [2], 2.99 µM; with HCT-116, 6.5 µM; in the series with HL-60, 0.25 µM. Moreover, the Drug metabolism entry in series [3] is reported as “Metabolite_Notdetected”.
`CONS(=O)(=O)Nc1cccc(Cc2c(C)c3ccc(OCCOc4no[n+]([O-])c4S(=O)(=O)c4ccccc4)cc3oc2=O)c1F`: the IC50 in series [1] stood at 0.87 µM; with A549 it was 3.75 µM; with MDA-MB-231 [2], 0.31 µM; with HCT-116, 1.01 µM; with HL-60, 5.64 µM. Further, the Drug metabolism entry in series [3] was “Metabolite_Detected”.
With `CNS(=O)(=O)Nc1cccc(Cc2c(C)c3ccc(OCCO)cc3oc2=O)c1F`, the IC50 was 0.15 µM in [1]; over 5 µM in the series with A549; 2.19 µM with MDA-MB-231 [2]; 3.47 µM in the series on HCT-116; 0.1 µM with HL-60. For the same compound, in series [3], the Drug metabolism entry is “Metabolite_Notdetected”.
Regarding `Cc1c(Cc2cccc(NS(=O)(=O)NCCC#N)c2F)c(=O)oc2cc(OCCO)ccc12`, the IC50 was 0.65 µM in [1]; over 5 µM in the series with A549; 5.49 µM in the series on MDA-MB-231 [2]; 15.4 µM in the series on HCT-116; 0.39 µM in the series with HL-60. The Drug metabolism entry in series [3] was “Metabolite_Notdetected”.
Consider `CNS(=O)(=O)Nc1cccc(Cc2c(C)c3ccc(OCCCCO)cc3oc2=O)c1F`, for which the IC50 is over 5 µM with A549, 3.2 µM with MDA-MB-231 [2] and 7.35 µM with HCT-116. Further, the Drug metabolism result in series [3] was “Metabolite_Notdetected”.
For `CNS(=O)(=O)Nc1cccc(Cc2c(C)c3ccc(OCCCCOc4no[n+]([O-])c4S(=O)(=O)c4ccccc4)cc3oc2=O)c1F`, the IC50 with A549 is 3.49 µM; with L02, 1.93 µM; with Vero, 2.98 µM; with MDA-MB-231 [2], 0.2 µM; in the series on HCT-116, 2.78 µM. In series [3], the Drug metabolism entry was “Metabolite_Detected”.
For `CCOC(=O)N1CCN(/[N+]([O-])=N/Oc2ccc([N+](=O)[O-])cc2[N+](=O)[O-])CC1`, the IC50 in series [1] stood at 1.99 µM; with A549 it was 0.69 µM; in the series with L02, 1.99 µM; with Vero, 1.16 µM; in the series on MDA-MB-231 [2], 2.9 µM; in the series on HCT-116 it was 0.5 µM. In addition, the IC50 with HL-60 came out at 0.53 µM. The Activity stood at 19.2% in the series with MDA-MB-231 [4], 2.444% in the series with MDA-MB-231 [5] and 27.1% with MDA-MB-231 [6]. In addition, the Drug metabolism entry in series [3] is “Metabolite_Detected”. The viability at 10 µM with MDA-MB-231 [7] is 51.2%.
Regarding `Cc1c(Cc2cccc(NS(=O)(=O)NCC(F)(F)F)c2F)c(=O)oc2cc(OCCO)ccc12`, the concentration for half-maximal inhibition (IC50) in [1] is 0.93 µM; in the series on A549 it was over 5 µM; with MDA-MB-231 [2], 7.72 µM; in the series with HCT-116, 10.3 µM; in the series with HL-60 it was 0.78 µM. Further, in series [3], the Drug metabolism entry is given as “Metabolite_Notdetected”.

A word on the IC50: it is the point on the concentration scale where inhibition reaches its midpoint.
